Published values pooled from the literature.
Compare with care: the assays were run in different laboratories.
DHFR: Dihydrofolate reductase (DHFR, Homo sapiens, UniProt P00374)
Tmem97: Sigma intracellular receptor 2 (Tmem97, Rattus norvegicus, UniProt Q5U3Y7)

| Compound | target | test | conditions | measurement | result |
| --- | --- | --- | --- | --- | --- |
| S=C(NN=Cc1ccc(N2CCCCC2)cc1)Nc1c(Cl)cccc1Cl | DHFR | enzyme activity, inhibitor | 500 µM | inhibition | 83.2% |
| C[C@H]1C(=O)/C(=C/c2ccccc2)[C@H]2C[C@@H]1N(Cc1ccccc1)C[C@@]2(C)O | Tmem97 | ligand displacement, radioligand | 1 µM | inhibition | 0% |
| CC(C)OC(=O)CNc1cccc(CN(Cc2ccc(-n3cccn3)cc2)S(=O)(=O)c2cccnc2)n1 | Rho-associated protein kinase 1 (ROCK1, Homo sapiens, UniProt Q13464) | enzyme activity, inhibitor | 10 µM | inhibition | ≥ 50% |
| CNc1ncc2c(/C=C/C(=O)N3CCC(OC)CC3)nn(Cc3cccc(C(F)(F)F)c3)c2n1 | Mitogen-activated protein kinase kinase kinase 8 (MAP3K8, Homo sapiens, UniProt P41279) | enzyme activity, inhibitor, radiometric | 1 µM | remaining activity | 112% |
| COc1ccc(CN2C[C@](C)(O)[C@@H]3C[C@H]2[C@@H](C)c2nc4ccccc4c(-c4ccccc4)c23)cc1 | Tmem97 | ligand displacement, radioligand | 1 µM | inhibition | 0% |
| O=[N+]([O-])c1ccc(NC(=S)NN=Cc2ccc(N3CCCCC3)cc2)cc1 | DHFR | enzyme activity, inhibitor | 500 µM | inhibition | 90.6% |
| COc1cc([C@@H]2c3cc4c(cc3[C@@H](O[C@@H]3O[C@@H]5CO[C@@H](C)O[C@H]5[C@H](O)[C@H]3O)[C@H]3COC(=O)[C@H]23)OCO4)cc(OC)c1O | DNA topoisomerase 2-alpha (TOP2A, Homo sapiens, UniProt P11388) | enzyme activity, inhibitor | 31.5 µM | inhibition | 0% |
| C=CC(=O)N1CCC(COCC(=O)N2CCN(c3nc(-c4cnc(N)nc4C(F)F)nc(N4CCOC[C@@H]4C)n3)CC2)CC1 | BMP-2-inducible protein kinase (BMP2K, Homo sapiens, UniProt Q9NSY1) | binding, competition with immobilised ligand | 1 µM | remaining binding | 90% |
| S=C(NN=Cc1ccc(N2CCCCC2)cc1)Nc1ccccc1 | DHFR | enzyme activity, inhibitor | 500 µM | inhibition | 90.1% |
| COc1cc(-c2cncc3c2CN(C)Cc2cc(N4CCNCC4)ccc2-3)cc(OC)c1OC | MAPK/MAK/MRK overlapping kinase (MOK, Homo sapiens, UniProt Q9UQ07) | enzyme activity, inhibitor | 1 µM | remaining activity | 103% |
| Cc1cc([C@@H](C)Nc2ccccc2C(=O)O)c2nc(N3CCC(F)(F)CC3)c(C#N)c(=O)n2c1 | Casein kinase I isoform delta (CSNK1D, Homo sapiens, UniProt P48730) | binding, competition with immobilised ligand | 10 µM | remaining binding | 100% |
| COc1cccc(NC(=S)NN=Cc2ccc(N3CCCCC3)cc2)c1 | DHFR | enzyme activity, inhibitor | 500 µM | inhibition | 84.9% |
